Source: ChEMBL document CHEMBL4422685, “Design, synthesis and evaluation of a series of 5-methoxy-2,3-naphthalimide derivatives as AcrB inhibitors for the reversal of bacterial resistance” (Bioorg Med Chem Lett, 2019)
≈ marks a conversion by molar mass, not a printed value. Calls of active or inactive are those of the source. The calls are words filed in the database; no cut-off is given here.

How the values were obtained:
[1] = Solubility of the compound in DMSO; format: physicochemical
Escherichia coli [2] = assay: Antimicrobial activity against AcrB deficient Escherichia coli; format: functional
[3] = molecular target: T1, Multidrug efflux pump subunit AcrB (Escherichia coli (strain K12)) (UniProt P31224); assay: Inhibition of AcrB in wild-type drug-resistant Escherichia coli […] assessed as potentiation of chloramphenicol-induced antimicrobial activity by measuring chloramphenicol MIC at 128 ug/ml by checkerboard titration method (Rvb =16 ug/ml)
T1 sequence (whole entry): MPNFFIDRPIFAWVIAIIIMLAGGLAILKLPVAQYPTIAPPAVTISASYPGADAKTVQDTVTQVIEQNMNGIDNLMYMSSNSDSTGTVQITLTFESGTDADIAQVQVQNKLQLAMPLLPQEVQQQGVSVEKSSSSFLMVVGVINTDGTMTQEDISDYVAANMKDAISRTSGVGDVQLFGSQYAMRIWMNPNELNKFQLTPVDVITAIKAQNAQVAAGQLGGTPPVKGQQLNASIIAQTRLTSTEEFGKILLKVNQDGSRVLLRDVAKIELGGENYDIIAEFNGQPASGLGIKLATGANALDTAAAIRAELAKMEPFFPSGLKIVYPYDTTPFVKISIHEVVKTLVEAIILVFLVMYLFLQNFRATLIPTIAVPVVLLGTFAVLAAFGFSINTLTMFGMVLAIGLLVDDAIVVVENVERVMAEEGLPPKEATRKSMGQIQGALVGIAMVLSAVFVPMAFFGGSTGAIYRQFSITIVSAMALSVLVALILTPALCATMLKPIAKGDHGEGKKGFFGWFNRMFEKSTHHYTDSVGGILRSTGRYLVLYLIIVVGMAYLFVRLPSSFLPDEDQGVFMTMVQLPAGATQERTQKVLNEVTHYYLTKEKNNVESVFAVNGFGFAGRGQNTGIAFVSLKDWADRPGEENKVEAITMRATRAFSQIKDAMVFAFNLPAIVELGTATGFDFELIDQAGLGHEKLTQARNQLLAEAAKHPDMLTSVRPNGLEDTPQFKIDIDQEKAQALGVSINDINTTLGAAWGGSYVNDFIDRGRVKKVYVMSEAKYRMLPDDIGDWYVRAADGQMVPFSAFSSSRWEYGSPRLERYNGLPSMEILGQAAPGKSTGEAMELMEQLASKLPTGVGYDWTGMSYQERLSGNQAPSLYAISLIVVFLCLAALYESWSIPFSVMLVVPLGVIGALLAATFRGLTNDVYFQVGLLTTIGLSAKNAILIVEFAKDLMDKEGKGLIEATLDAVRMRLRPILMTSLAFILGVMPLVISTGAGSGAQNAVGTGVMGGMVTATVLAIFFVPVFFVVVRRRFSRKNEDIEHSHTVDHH

[4] = molecular target: T1, Multidrug efflux pump subunit AcrB (Escherichia coli (strain K12)); assay: Inhibition of AcrB in wild-type drug-resistant Escherichia coli […] assessed as potentiation of levofloxacin-induced antimicrobial activity by measuring levofloxacin MIC at 64 ug/ml by checkerboard titration method (reference value: 0.063 ug/ml)
[5] = molecular target: T1, Multidrug efflux pump subunit AcrB (Escherichia coli (strain K12)); assay: Inhibition of AcrB in wild-type drug-resistant Escherichia coli […] assessed as potentiation of tetraphenyl phosphonium chloride-induced antimicrobial activity by measuring tetraphenyl phosphonium chloride MIC at 16 ug/ml by checkerboard titration method (reference value: 1024 ug/ml)
[6] = molecular target: T1, Multidrug efflux pump subunit AcrB (Escherichia coli (strain K12)); assay: Inhibition of AcrB in wild-type drug-resistant Escherichia coli […] assessed as potentiation of tetraphenyl phosphonium chloride-induced antimicrobial activity by measuring tetraphenyl phosphonium chloride MIC at 64 ug/ml by checkerboard titration method (reference value: 1024 ug/ml)
[7] = molecular target: T1, Multidrug efflux pump subunit AcrB (Escherichia coli (strain K12)); assay: Inhibition of AcrB in wild-type drug-resistant Escherichia coli […] assessed as potentiation of erythromycin-induced antimicrobial activity by measuring erythromycin MIC at 8 ug/ml by checkerboard titration method (reference value: 64 ug/ml)
[8] = molecular target: T1, Multidrug efflux pump subunit AcrB (Escherichia coli (strain K12)); assay: Inhibition of AcrB in wild-type drug-resistant Escherichia coli […] assessed as potentiation of chloramphenicol-induced antimicrobial activity by measuring chloramphenicol MIC at 64 ug/ml by checkerboard titration method (Rvb =16 ug/ml)
Escherichia coli [9] = assay: Toxicity against wild-type drug-resistant Escherichia coli […] at 128 ug/ml; format: organism-based; settings: in vivo
Summary of the method: (§1)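 MIC determination against wild-type resistant E. coli BW25113 and an isogenic acrB-deleted strain; highest concentration tested 128 mg/L.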

[10] = molecular target: T1, Multidrug efflux pump subunit AcrB (Escherichia coli (strain K12)); assay: Inhibition of AcrB in wild-type drug-resistant Escherichia coli […] assessed as potentiation of levofloxacin-induced antimicrobial activity by measuring levofloxacin MIC at 16 ug/ml by checkerboard titration method (reference value: 0.063 ug/ml)
Escherichia coli [11] = assay: Toxicity against AcrB deficient Escherichia coli AcrB lacking at 128 ug/ml; format: organism-based; settings: in vivo; summary of the method: as §1
[12] = molecular target: T1, Multidrug efflux pump subunit AcrB (Escherichia coli (strain K12)); assay: Inhibition of AcrB in wild-type drug-resistant Escherichia coli […] assessed as potentiation of erythromycin-induced antimicrobial activity by measuring erythromycin MIC at 128 ug/ml by checkerboard titration method (reference value: 64 ug/ml)
[13] = molecular target: T1, Multidrug efflux pump subunit AcrB (Escherichia coli (strain K12)); assay: Inhibition of AcrB in wild-type drug-resistant Escherichia coli […] assessed as potentiation of erythromycin-induced antimicrobial activity by measuring erythromycin MIC at 16 ug/ml by checkerboard titration method (reference value: 64 ug/ml)
[14] = molecular target: T1, Multidrug efflux pump subunit AcrB (Escherichia coli (strain K12)); assay: Inhibition of AcrB in wild-type drug-resistant Escherichia coli […] assessed as potentiation of chloramphenicol-induced antimicrobial activity by measuring chloramphenicol MIC at 32 ug/ml by checkerboard titration method (Rvb =16 ug/ml)
[15] = molecular target: T1, Multidrug efflux pump subunit AcrB (Escherichia coli (strain K12)); assay: Inhibition of AcrB in wild-type drug-resistant Escherichia coli […] assessed as potentiation of levofloxacin-induced antimicrobial activity by measuring levofloxacin MIC at 128 ug/ml by checkerboard titration method (reference value: 0.063 ug/ml)
[16] = molecular target: T1, Multidrug efflux pump subunit AcrB (Escherichia coli (strain K12)); assay: Inhibition of AcrB in wild-type drug-resistant Escherichia coli […] assessed as potentiation of erythromycin-induced antimicrobial activity by measuring erythromycin MIC at 32 ug/ml by checkerboard titration method (reference value: 64 ug/ml)
[17] = molecular target: T1, Multidrug efflux pump subunit AcrB (Escherichia coli (strain K12)); assay: Inhibition of AcrB in wild-type drug-resistant Escherichia coli […] assessed as reduction in glucose-induced nile red efflux at 500 uM by fluorescence assay
Summary of the method: (§2)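 E. coli cells (wild-type resistant with active pump, acrB-deleted, or wild-type plus compound) preloaded with Nile Red before fluorescence recording. Efflux triggered at 100 s by adding 0.2% glucose. Fluorescence traces followed; experiments with different cell batches on three different days.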

[18] = molecular target: T1, Multidrug efflux pump subunit AcrB (Escherichia coli (strain K12)); assay: Inhibition of AcrB in wild-type drug-resistant Escherichia coli […] assessed as potentiation of erythromycin-induced antimicrobial activity by measuring erythromycin MIC at 64 ug/ml by checkerboard titration method (reference value: 64 ug/ml)
[19] = molecular target: T1, Multidrug efflux pump subunit AcrB (Escherichia coli (strain K12)); assay: Inhibition of AcrB in wild-type drug-resistant Escherichia coli […] assessed as potentiation of tetraphenyl phosphonium chloride-induced antimicrobial activity by measuring tetraphenyl phosphonium chloride MIC at 128 ug/ml by checkerboard titration method (reference value: 1024 ug/ml)
[20] = molecular target: T1, Multidrug efflux pump subunit AcrB (Escherichia coli (strain K12)); assay: Inhibition of AcrB in wild-type drug-resistant Escherichia coli […] assessed as potentiation of tetraphenyl phosphonium chloride-induced antimicrobial activity by measuring tetraphenyl phosphonium chloride MIC at 32 ug/ml by checkerboard titration method (reference value: 1024 ug/ml)
[21] = molecular target: T1, Multidrug efflux pump subunit AcrB (Escherichia coli (strain K12)); assay: Inhibition of AcrB in wild-type drug-resistant Escherichia coli […] assessed as potentiation of levofloxacin-induced antimicrobial activity by measuring levofloxacin MIC at 32 ug/ml by checkerboard titration method (reference value: 0.063 ug/ml)
[22] = molecular target: T1, Multidrug efflux pump subunit AcrB (Escherichia coli (strain K12)); assay: Inhibition of AcrB in wild-type drug-resistant Escherichia coli […] assessed as potentiation of chloramphenicol-induced antimicrobial activity by measuring chloramphenicol MIC at 8 ug/ml by checkerboard titration method (Rvb =16 ug/ml)
Escherichia coli [23] = assay: Induction of Escherichia coli outer membrane permeabilization assessed as increase in nitrocefin hydrolysis at 128 ug/ml by spectroscopic method; format: organism-based
[24] = molecular target: T1, Multidrug efflux pump subunit AcrB (Escherichia coli (strain K12)); assay: Inhibition of AcrB in wild-type drug-resistant Escherichia coli […] assessed as potentiation of tetraphenyl phosphonium chloride-induced antimicrobial activity by measuring tetraphenyl phosphonium chloride MIC at 8 ug/ml by checkerboard titration method (reference value: 1024 ug/ml)
[25] = molecular target: T1, Multidrug efflux pump subunit AcrB (Escherichia coli (strain K12)); assay: Inhibition of AcrB in wild-type drug-resistant Escherichia coli BW2113 assessed as potentiation of chloramphenicol-induced antimicrobial activity by measuring chloramphenicol MIC at 16 ug/ml by checkerboard titration method (Rvb =16 ug/ml)
[26] = molecular target: T1, Multidrug efflux pump subunit AcrB (Escherichia coli (strain K12)); assay: Inhibition of AcrB in wild-type drug-resistant Escherichia coli […] assessed as reduction in glucose-induced nile red efflux at 200 uM by fluorescence assay; summary of the method: as §2
[27] = molecular target: T1, Multidrug efflux pump subunit AcrB (Escherichia coli (strain K12)); assay: Inhibition of AcrB in wild-type drug-resistant Escherichia coli […] assessed as potentiation of levofloxacin-induced antimicrobial activity by measuring levofloxacin MIC at 8 ug/ml by checkerboard titration method (reference value: 0.063 ug/ml)

COc1cccc2cc3c(cc12)C(=O)N(c1cccc(C)c1)C3=O
solubility [1]: Insoluble

C[C@H]1COc2c(N3CCN(C)CC3)c(F)cc3c(=O)c(C(=O)O)cn1c23.C[C@H]1COc2c(N3CCN(C)CC3)c(F)cc3c(=O)c(C(=O)O)cn1c23.O [LEVOFLOXACIN]
MIC (Escherichia coli [2]): 0.0039 µg/mL

COc1cccc(N2C(=O)c3cc4cccc(OC)c4cc3C2=O)c1
solubility [1]: Insoluble

CCc1ccc(N2C(=O)c3cc4cccc(OC)c4cc3C2=O)cc1
solubility [1]: Insoluble

COc1cccc2cc3c(cc12)C(=O)N(Cc1ccc(F)cc1)C3=O
solubility [1]: Insoluble

COc1cccc2cc3c(cc12)C(=O)N(c1ccccc1C(F)(F)F)C3=O
solubility [1]: Insoluble

CCCCc1ccc(N2C(=O)c3cc4cccc(OC)c4cc3C2=O)cc1
solubility [1]: Insoluble

COc1cccc2cc3c(cc12)C(=O)N(c1ccc(C(C)C)cc1)C3=O
solubility [1]: Insoluble

COc1cccc2cc3c(cc12)C(=O)N(Cc1ccc(C)cc1)C3=O
solubility [1]: Insoluble

COc1ccccc1N1C(=O)c2cc3cccc(OC)c3cc2C1=O
solubility [1]: Insoluble

CC[C@H]1OC(=O)[C@H](C)[C@@H](O[C@H]2C[C@@](C)(OC)[C@@H](O)[C@H](C)O2)[C@H](C)[C@@H](O[C@@H]2O[C@H](C)C[C@H](N(C)C)[C@H]2O)[C@](C)(O)C[C@@H](C)C(=O)[C@H](C)[C@@H](O)[C@]1(C)O [ERYTHROMYCIN]
MIC (Escherichia coli [2]): 64 µg/mL (≈ 87.2 µM)

COc1cccc2cc3c(cc12)C(=O)N(CCc1ccccc1Cl)C3=O
solubility [1]: Insoluble

COc1cccc2cc3c(cc12)C(=O)N(C(C)(C)C)C3=O
MIC [3]: 16 µg/mL
MIC [4]: 0.063 µg/mL
MIC [5]: 1020 µg/mL
MIC [6]: 1020 µg/mL
MIC [7]: 64 µg/mL
MIC [8]: 16 µg/mL
Activity (Escherichia coli [9]): Non-Toxic
MIC [10]: 0.063 µg/mL
Activity (Escherichia coli [11]): Non-Toxic
MIC [12]: 32 µg/mL
MIC [13]: 64 µg/mL
MIC [14]: 16 µg/mL
MIC [15]: 0.063 µg/mL
MIC [16]: 64 µg/mL
inhibition [17]: 100%
MIC [18]: 32 µg/mL
MIC [19]: 512 µg/mL
MIC [20]: 1020 µg/mL
MIC [21]: 0.063 µg/mL
MIC [22]: 16 µg/mL
Activity (Escherichia coli [23]): Non-Toxic
MIC [24]: 1020 µg/mL
MIC [25]: 16 µg/mL
inhibition [26]: Active
MIC [27]: 0.063 µg/mL

COc1cccc2cc3c(cc12)C(=O)N(Cc1ccccc1Cl)C3=O
MIC [3]: 16 µg/mL
MIC [4]: 0.063 µg/mL
MIC [5]: 1020 µg/mL
MIC [6]: 1020 µg/mL
MIC [7]: 64 µg/mL
MIC [8]: 16 µg/mL
Activity (Escherichia coli [9]): Non-Toxic
MIC [10]: 0.063 µg/mL
Activity (Escherichia coli [11]): Non-Toxic
MIC [12]: 32 µg/mL
MIC [13]: 64 µg/mL
MIC [14]: 16 µg/mL
MIC [15]: 0.063 µg/mL
MIC [16]: 64 µg/mL
MIC [18]: 64 µg/mL
MIC [19]: 512 µg/mL
MIC [20]: 1020 µg/mL
MIC [21]: 0.063 µg/mL
MIC [22]: 16 µg/mL
MIC [24]: 1020 µg/mL
MIC [25]: 16 µg/mL
MIC [27]: 0.063 µg/mL

[Cl-].c1ccc([P+](c2ccccc2)(c2ccccc2)c2ccccc2)cc1 [TETRAPHENYLPHOSPHONIUM CHLORIDE]
MIC (Escherichia coli [2]): 32 µg/mL

COc1cccc2cc3c(cc12)C(=O)N(Cc1ccc(Cl)cc1)C3=O
solubility [1]: Insoluble

COc1cccc2cc3c(cc12)C(=O)N(CCc1ccc(F)cc1)C3=O
solubility [1]: Insoluble
